# Active and inactive are the calls of the source. The calls are words filed in the database; no cut-off is given here.
# Experiments:
# Cavia porcellus [1] = organism: Cavia porcellus; assay: In vitro bronchodilator activity in isolated guinea pig tracheal spiral preparation; format: functional; settings: Trachea
# Outline: (§1)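 Guinea pig tracheal spiral held under 1.0 g tension, equilibrated 90–120 min to maximal spontaneous tonus. One drug concentration per spiral, ≥3 trials per concentration. Relaxation was expressed as % of that produced by papaverine (10 µg/mL) in the same tissue. Concentrations are bath values in µg/mL; the 50%-relaxation concentration was obtained by regression.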
# Rattus norvegicus [2] = assay: In vivo bronchodilator activity in methacholine (intravenous) induced bronchospasm in male Harlan-Sprague-Dawley rats when administered intraduodenally; statistically significant inhibition of < 50% at thr stated dose; format: functional
# Rattus norvegicus [3] = assay: Antiallergic activity by passive cutaneous anaphylaxis test in rats by intravenous administration; format: functional
# Outline: (§2)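 Donor rats got egg albumin im (1 mg/rat) plus killed B. pertussis vaccine ip (2 × 10¹⁰ organisms/rat) and were bled 10–12 days later for IgE-rich antiserum. Recipient rats (100–150 g) were sensitized intradermally with 0.1 mL of 1:2.5 and 1:10 antiserum dilutions.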
# Rattus norvegicus [4] = organism: Rattus norvegicus; assay: Antiallergic activity in in vitro antigen-induced histamine release from isolated mast cells; format: functional, cell-based
# Outline: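 Peritoneal lavage cells from male Harlan-Sprague-Dawley rats (200–300 g), collected in HBSS with 0.1% human albumin and 5 mM phosphate. Cells were sensitized 2 h at 37 °C in rat antiserum with heparin, then challenged with EA; drug was added together with antigen at several concentrations, 4 trials each. After 10 min, histamine was measured fluorimetrically and % inhibition calculated vs drug-free release.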
# Cavia porcellus [5] = organism: Cavia porcellus; assay: Evaluation of in vitro bronchodilator activity in isolated guinea pig tracheal spiral preparation; format: functional; settings: Trachea; outline: as §1
# Rattus norvegicus [6] = assay: Antiallergic activity by passive cutaneous anaphylaxis test in ovalbumin sensitized male Harlan-Sprague-Dawley rats administered perorally; format: functional; settings: po; outline: as §2
# Rattus norvegicus [7] = assay: In vivo bronchodilator activity in methacholine (intravenous) induced bronchospasm in male Harlan-Sprague-Dawley rats when administered intraduodenally; format: functional
# Rattus norvegicus [8] = assay: Antiallergic activity was evaluated by inhibition of allergen-induced bronchospasm in male Harlan-Wistar rats when administered intraduodenally 15 min prior to antigen challenge; format: functional; settings: intraduodenal
# Rattus norvegicus [9] = assay: Antiallergic activity by passive cutaneous anaphylaxis test in ovalbumin sensitized male Harlan-Sprague-Dawley rats at 25 mg/kg oral dose (inactive); format: functional, organism-based; set-up: dose 25 mg/kg; outline: as §2
# Rattus norvegicus [10] = assay: Antiallergic activity by passive cutaneous anaphylaxis test in ovalbumin sensitized male Harlan-Sprague-Dawley rats administered orally; format: functional; settings: po; outline: as §2
# Rattus norvegicus [11] = assay: Antiallergic activity was evaluated by passive cutaneous anaphylaxis test in egg albumin sensitized male Harlan-Sprague-Dawley rats when administered perorally; format: functional; settings: po; outline: as §2
# Rattus norvegicus [12] = assay: Antiallergic activity by passive cutaneous anaphylaxis test in ovalbumin sensitized male Harlan-Sprague-Dawley rats by oral dose; format: functional; outline: as §2
structure (smiles),measurement,setting,value
CCc1nc2c([nH]1)N(Cc1ccc(Cl)cc1)C1=NCCN1C2=O,IC50,Cavia porcellus [1],13 µg/mL
same,ED50,Rattus norvegicus [2],> 10 mg/kg
O=C1c2[nH]cnc2N(Cc2ccc(Cl)c(Cl)c2)C2=NCCN12,IC50,Cavia porcellus [1],12.5 µg/mL
O=C([O-])c1cc(=O)c2c(OCC(O)COc3cccc4oc(C(=O)[O-])cc(=O)c34)cccc2o1.[Na+].[Na+] [CROMOLYN SODIUM],ED50,Rattus norvegicus [3],0.29 mg/kg
same,IC50,Rattus norvegicus [4],8 µM
CCCCCCCCN1C2=NCCN2C(=O)c2[nH]cnc21,IC50,Cavia porcellus [5],24.5 µg/mL
CC(C)CN1C2=NCCN2C(=O)c2[nH]nnc21,IC50,Cavia porcellus [1],~200 µg/mL
same,ED50,Rattus norvegicus [6],> 30 mg/kg
same,ED50,Rattus norvegicus [2],> 30 mg/kg
CSc1nc2c([nH]1)N(Cc1ccc(Cl)cc1)C1=NCCN1C2=O,IC50,Cavia porcellus [5],13.7 µg/mL
same,ED50,Rattus norvegicus [7],> 30 mg/kg
Cc1nc2c([nH]1)C(=O)N1CCN=C1N2CC(C)C,IC50,Cavia porcellus [1],2.8 µg/mL
same,ED50,Rattus norvegicus [8],5.4 mg/kg
Oc1c2ncnc-2n(Cc2ccc(Cl)cc2)c2nccn12,IC50,Cavia porcellus [1],4.1 µg/mL
same,ED50,Rattus norvegicus [7],8.1 mg/kg
O=C1c2[nH]cnc2N(CCc2ccc(Cl)cc2)C2=NCCN12,IC50,Cavia porcellus [1],53 µg/mL
same,ED50,Rattus norvegicus [9],inactive
Cc1nc2c(n1C)C(=O)N1CCN=C1N2CC(C)C,IC50,Cavia porcellus [1],36.6 µg/mL
Cc1nc2c(n1C)C(=O)N1CCN=C1N2Cc1ccc(Cl)cc1,IC50,Cavia porcellus [1],8.4 µg/mL
CC1(C)CN2C(=O)c3[nH]cnc3N(Cc3ccc(Cl)cc3)C2=N1,IC50,Cavia porcellus [1],14.3 µg/mL
same,ED50,Rattus norvegicus [8],3 mg/kg
same,ED50,Rattus norvegicus [10],35.3 mg/kg
O=C1c2nc[nH]c2N(Cc2ccccn2)C2=NCCN12,IC50,Cavia porcellus [1],128 µg/mL
same,ED50,Rattus norvegicus [6],> 25 mg/kg
O=C1N2CCN=C2c2[nH]cnc2N1Cc1ccc(Cl)cc1,ED50,Rattus norvegicus [2],> 50 mg/kg
CSC1=C2N=CN=C2N(Cc2ccc(Cl)cc2)C2=NCCN21,IC50,Cavia porcellus [5],8.1 µg/mL
same,ED50,Rattus norvegicus [7],> 30 mg/kg
CC1CN2C(=O)c3[nH]cnc3N(Cc3ccc(Cl)cc3)C2=N1 (centres undefined),IC50,Cavia porcellus [1],3.7 µg/mL
same,ED50,Rattus norvegicus [8],1.5 mg/kg
same,ED50,Rattus norvegicus [7],2.1 mg/kg
same,ED50,Rattus norvegicus [11],10.6 mg/kg
CCCCn1cnc2c1C(=O)N1CCN=C1N2Cc1ccc(Cl)cc1,IC50,Cavia porcellus [1],15.5 µg/mL
same,ED50,Rattus norvegicus [2],> 10 mg/kg
CC(C)CN1C2=NCCN2C(=O)c2[nH]cnc21,IC50,Cavia porcellus [1],6.3 µg/mL
same,ED50,Rattus norvegicus [12],> 25 mg/kg
Cn1cnc2c1C(=O)N1CCN=C1N2Cc1ccc(Cl)cc1,IC50,Cavia porcellus [1],2.9 µg/mL
same,ED50,Rattus norvegicus [9],inactive
same,ED50,Rattus norvegicus [7],8.8 mg/kg
S=C1c2[nH]cnc2N(Cc2ccc(Cl)cc2)C2=NCCN12,IC50,Cavia porcellus [1],5.1 µg/mL
same,ED50,Rattus norvegicus [2],> 30 mg/kg
C[C@@H]1N=C2N(Cc3ccc(Cl)cc3)c3[nH]cnc3C(=O)N2[C@H]1C,IC50,Cavia porcellus [1],1.1 µg/mL
same,ED50,Rattus norvegicus [8],2.8 mg/kg
same,ED50,Rattus norvegicus [7],5 mg/kg
same,ED50,Rattus norvegicus [11],35.5 mg/kg

# From ChEMBL document CHEMBL1121553, “Substituted 6,7-dihydroimidazo[1,2-a]purin-9(4H)-ones” (J Med Chem, 1980)
